# Data: ChEMBL document CHEMBL1770090, “Synthesis, antimicrobial, antioxidant, anti-hemolytic and cytotoxic evaluation of new imidazole-based heterocycles” (Eur J Med Chem, 2011)
# Tests used:
# Candida albicans = test: Antimicrobial activity against Candida albicans NRRL Y-477 after 48 hrs by agar well diffusion method; type: functional
# How it was run: (§1)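 Agar well diffusion. Inocula of 100 µL: bacteria 1 × 10^8 CFU/mL on nutrient agar, yeast 1 × 10^6 CFU/mL on Sabouraud dextrose agar, fungi 1 × 10^4 spore/mL on potato dextrose agar. 10 mm wells received 100 µL of compound at 100 mg/mL in DMSO. Bacteria incubated 24 h at 37 °C, fungi 48 h at 28 °C. Controls were DMSO, ciprofloxacin 50 µg/mL and ketoconazole 50 µg/mL. Inhibition zone diameter in mm, scored N.A. to ++++, average of triplicates.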
# Klebsiella pneumoniae [1] = test: Antimicrobial activity against Klebsiella pneumoniae ATCC 13883 after 24 hrs by two fold serial dilution technique; type: functional; conditions: ATCC 13883, 24 h
# How it was run: (§2)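 Tested only compounds giving inhibition zones ≥ 16 mm, by two-fold serial dilution in nutrient broth. Final concentrations were […], 175, 87.5, 43.8 and 21.9 µg/mL. Each 5 mL tube received 0.1 mL inoculum of about 1 × 10^8 CFU/mL and was incubated 24 h at 37 °C. MIC was the lowest concentration with no growth.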
# Bacillus subtilis [2] = test: Antimicrobial activity against Bacillus subtilis ATCC 6633 after 24 hrs by two fold serial dilution technique; type: functional; conditions: ATCC 6633, 24 h; how it was run: as §2
# Staphylococcus aureus [3] = test: Antimicrobial activity against Staphylococcus aureus ATCC 29213 after 24 hrs by agar well diffusion method; type: functional; how it was run: as §1
# Escherichia coli [4] = test: Antimicrobial activity against Escherichia coli ATCC 25922 after 24 hrs by agar well diffusion method; type: functional; how it was run: as §1
# Klebsiella pneumoniae [5] = test: Antimicrobial activity against Klebsiella pneumoniae ATCC 13883 after 24 hrs by agar well diffusion method; type: functional; how it was run: as §1
# Pseudomonas aeruginosa [6] = test: Antimicrobial activity against Pseudomonas aeruginosa ATCC 27953 after 24 hrs by agar well diffusion method; type: functional; how it was run: as §1
# Bacillus subtilis [7] = test: Antimicrobial activity against Bacillus subtilis ATCC 6633 after 24 hrs by agar well diffusion method; type: functional; how it was run: as §1
# Priestia megaterium [8] = test: Antimicrobial activity against Bacillus megaterium ATCC 9885 after 24 hrs by agar well diffusion method; type: functional; how it was run: as §1
# Aspergillus niger = test: Antimicrobial activity against Aspergillus niger after 48 hrs by agar well diffusion method; type: functional; how it was run: as §1
# Staphylococcus aureus [9] = test: Antimicrobial activity against Staphylococcus aureus ATCC 29213 after 24 hrs by two fold serial dilution technique; type: functional; conditions: ATCC 29213, 24 h; how it was run: as §2
# Priestia megaterium [10] = test: Antimicrobial activity against Bacillus megaterium ATCC 9885 after 24 hrs by two fold serial dilution technique; type: functional; conditions: ATCC 9885, 24 h; how it was run: as §2
# Escherichia coli [11] = test: Antimicrobial activity against Escherichia coli ATCC 25922 after 24 hrs by two fold serial dilution technique; type: functional; conditions: ATCC 25922, 24 h; how it was run: as §2
# Pseudomonas aeruginosa [12] = test: Antimicrobial activity against Pseudomonas aeruginosa ATCC 27953 after 24 hrs by two fold serial dilution technique; type: functional; conditions: ATCC 27953, 24 h; how it was run: as §2
# [13] = Cytotoxicity against mouse EAC cells assessed as cell viability using trypan blue staining after 2 hrs by hemocytometer analysis; type: functional, cell-based; conditions: Ehrlich
# [14] = Antioxidant activity in rat erythrocytes assessed as inhibition of peroxyl radicals-induced hemolysis at 2 mM after 2 hrs; type: functional; conditions: Erythrocyte, read-out: INH
# How it was run: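 Rat blood from cardiac puncture, heparinized. Erythrocytes were washed three times in 0.15 M NaCl. A 10% suspension in PBS pH 7.4 was mixed with an equal volume of 200 mM AAPH in PBS containing sample, then shaken at 37 °C for 2 h. Mixture diluted with 8 volumes of PBS and centrifuged; supernatant A540 compared with a water-lysed sample for complete hemolysis. L-ascorbic acid was the positive control. Mean ± SD.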
# [15] = Antioxidant activity assessed as ABTS radical scavenging activity at 2 mM; type: functional
# How it was run: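 ABTS (60 µM, 2 mL) was oxidized with MnO2 (25 mg/mL, 3 mL) in 0.1 M phosphate buffer pH 7, then centrifuged and filtered, with A734 adjusted to about 0.5. 50 µL of 2 mM compound in MeOH/phosphate buffer (1:1) was added. Colour loss expressed as % inhibition. L-ascorbic acid was the standard; blank and negative controls used MeOH/buffer.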
MIC (Klebsiella pneumoniae [1]) [µg/mL],MIC (Bacillus subtilis [2]) [µg/mL],MIC (Staphylococcus aureus [9]) [µg/mL],MIC (Priestia megaterium [10]) [µg/mL],MIC (Escherichia coli [11]) [µg/mL],MIC (Pseudomonas aeruginosa [12]) [µg/mL],SMILES,diameter of the inhibition zone (DIZ) (Candida albicans),diameter of the inhibition zone (DIZ) (Staphylococcus aureus [3]),diameter of the inhibition zone (DIZ) (Escherichia coli [4]),diameter of the inhibition zone (DIZ) (Klebsiella pneumoniae [5]),diameter of the inhibition zone (DIZ) (Pseudomonas aeruginosa [6]),diameter of the inhibition zone (DIZ) (Bacillus subtilis [7]),diameter of the inhibition zone (DIZ) (Priestia megaterium [8]),diameter of the inhibition zone (DIZ) (Aspergillus niger),IC50 [13] [µg/mL],percent hemolysis at 2000 µM [14] [%],inhibition [15] [%]
21.9,43.8,43.8,,,,C/C(=N\N=C1\NC(=O)CS1)c1nc(-c2ccccc2)[nH]c1C,<=4 mm,16 mm,<=4 mm,16 mm,<=4 mm,16 mm,<=4 mm,<=4 mm,,,
10.9,10.9,21.9,21.9,21.9,10.9,O=C(O)c1cn(C2CC2)c2cc(N3CCNCC3)c(F)cc2c1=O [CIPROFLOXACIN],<=4 mm,16 mm,16 mm,>=21 mm,>=21 mm,>=21 mm,16 mm,<=4 mm,,,
,43.8,21.9,21.9,21.9,21.9,C/C(=N\NC(=O)/C(C#N)=C\c1ccc(F)cc1)c1nc(-c2ccccc2)[nH]c1C,<=4 mm,>=21 mm,16 mm,10 mm,16 mm,16 mm,>=21 mm,<=4 mm,85.2,0.86,68.6
